Results published in ChEMBL document CHEMBL4257585, “Structure-Activity Relationships of Photoswitchable Diarylethene-Based β-Hairpin Peptides as Membranolytic Antimicrobial and Anticancer Agents” (J Med Chem, 2018).
Converted amounts (≈) assume the structure as drawn.

Legend:
Bacillus subtilis = assay: Antimicrobial activity against Bacillus subtilis DSM 347 after 22 hrs by resazurin dye based spectrophotometry; assay type: functional; settings: DSM 347, 22 h
Method in brief: (§1)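 2-fold broth microdilution in Mueller–Hinton medium; peptide stocks 1024 μg/mL in 50% ethanol. Exponential-phase cultures diluted to OD550 0.2, then 1:100 (B. subtilis) or 1:1000 (E. coli), giving 5 × 10^5 CFU/mL per well. Incubated 22 h, 37 °C, static; then resazurin (0.2 mg/mL solution) added for 2 h at 37 °C, read visually and spectrophotometrically. Tested in both photoforms.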

Escherichia coli = assay: Antimicrobial activity against Escherichia coli DSM 1103 after 22 hrs by resazurin dye based spectrophotometry; assay type: functional; settings: DSM 1103, 22 h; method in brief: as §1
HeLa = assay: Cytotoxicity against human HeLa cells assessed as reduction in cell viability after 24 hrs by MTT assay; assay type: functional, cell-based
Method in brief: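 HeLa cells seeded at about 5 × 10^4 cells/mL in DMEM with 10% FBS, 2 mM glutamine, gentamicin; 24 h adaptation (37 °C, 5% CO2), then 24 h peptide exposure. MTT 4 h, formazan in DMSO read at 570 nm. 2-fold series 256–0.5 (open) or 512–1 μg/mL (closed), four repetitions; IC50 extrapolated from killing curves. Closed form handled in dim light.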

[1] = Hemolytic activity against human RBC assessed as hemolysis after 30 mins by colorimetric method; assay type: ADME, cell-based, Erythrocyte; settings: human red blood cells (erythrocytes)
Method in brief: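 Human erythrocytes washed twice in isotonic 172 mM Tris-HCl, pH 7.6; peptides dissolved in DMSO, diluted in buffer, two independent 10-step 2-fold series from 256 or 192 μg/mL. HC50 extrapolated as 50% hemolysis concentration.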

[2] = Therapeutic index, ratio of HC50 for human RBC to MIC for Escherichia coli DSM 1103; assay type: toxicity; settings: human red blood cells versus Escherichia coli DSM 1103
Method in brief: (§2)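 Ratio of HC50 (RBC) to HeLa IC50 or to MIC against B. subtilis or E. coli; values measured in mg/mL and recalculated to μM, 2-fold dilution without curve fitting, accuracy within a factor of 2.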

[3] = Therapeutic index, ratio of HC50 for human RBC to MIC for Bacillus subtilis DSM 347; assay type: toxicity; settings: human red blood cells versus Bacillus subtilis DSM 347; method in brief: as §2
[4] = Selective ratio of HC50 for human RBC to IC50 for human HeLa cells; assay type: toxicity; settings: human red blood cells versus HeLa cells; method in brief: as §2
HepG2 = assay: Cytotoxicity against human HepG2 cells assessed as reduction in cell viability after 24 hrs by MTT assay; assay type: functional, cell-based; settings: HepG2, 24 h
Method in brief: (§3)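 Cells were grown in DMEM with 10% FBS, 2 mM L-glutamine and 40 μg/mL gentamicin, seeded at about 5 × 10^4 cells/mL, and allowed 24 h adaptation (37 °C, 5% CO2). Peptides were then added for 24 h as 2-fold dilutions (open 256–0.5, closed 512–1 μg/mL), closed form handled under dim light. MTT was given for 4 h, formazan dissolved in DMSO and read at 570 nm. Four repetitions; IC50 extrapolated from viability curves.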

MCF7 = assay: Cytotoxicity against human MCF7 cells assessed as reduction in cell viability after 24 hrs by MTT assay; assay type: functional, cell-based; settings: MCF7, 24 h; method in brief: as §3
MIA PaCa-2 = assay: Cytotoxicity against human MIAPaCa2 cells assessed as reduction in cell viability after 24 hrs by MTT assay; assay type: functional, cell-based; settings: MIA PaCa-2, 24 h; method in brief: as §3
[5] = Cytotoxicity against human MOR cells assessed as reduction in cell viability after 24 hrs by MTT assay; assay type: functional, cell-based; method in brief: as §3
[6] = Cytotoxicity against human doxorubicin-resistant MOR cells assessed as reduction in cell viability after 24 hrs by MTT assay; assay type: functional, cell-based; method in brief: as §3

SMILES	MIC (Bacillus subtilis) [µM]	MIC (Escherichia coli) [µM]	IC50 (HeLa) [µM]	HC50 at 0.5 h [1] [µM]	selectivity ratio [2]	selectivity ratio [3]	selectivity ratio [4]	IC50 (HepG2) [µM]	IC50 (MCF7) [µM]	IC50 (MIA PaCa-2) [µM]	IC50 [5] [µM]	IC50 [6] [µM]
CC(C)[C@@H]1NC(=O)C2=CC3=C4CCCC4=C4C=C(S[C@]4(C)[C@@]3(C)S2)C(=O)[C@H]2CCCN2C(=O)[C@H](C(C)C)NC(=O)[C@H](CCCN)NC(=O)[C@H]([C@H](O)C(C)C)NC(=O)[C@@H]2CCCN2C(=O)[C@@H](Cc2ccccc2)NC(=O)[C@H](C(C)C)NC(=O)[C@H](CCCN)NC1=O	9 (≈ 11.5 µg/mL)	100 (≈ 128 µg/mL)	150	200	2	21.3	1.3	100	150	150	150	100
Cc1sc2cc1C1=C(CCC1)c1cc(sc1C)C(=O)[C@H]1CCCN1C(=O)[C@H](C(C)C)NC(=O)[C@H](CCCN)NC(=O)[C@H]([C@H](O)C(C)C)NC(=O)[C@@H]1CCCN1C(=O)[C@@H](Cc1ccccc1)NC(=O)[C@H](C(C)C)NC(=O)[C@H](CCCN)NC(=O)[C@H](C(C)C)NC2=O	3 (≈ 3.85 µg/mL)	50 (≈ 64.1 µg/mL)	9	20	0.4	6.7	2.2	5	6	6	5	5
CC(C)[C@@H]1NC(=O)[C@H](CCCN)NC(=O)[C@H]([C@H](O)C(C)C)NC(=O)C2=CC3=C4CCCC4=C4C=C(S[C@]4(C)[C@@]3(C)S2)C(=O)[C@H]2CCCN2C(=O)[C@H](C(C)C)NC(=O)[C@H](CCCN)NC(=O)[C@H](C(C)C)NC(=O)[C@H](CCCn2cc(COCc3cn(CCC[C@H]4C(=O)N[C@@H](C(C)C)C(=O)N[C@@H](CCCN)C(=O)N[C@@H](C(C)C)C(=O)N5CCC[C@@H]5C(=O)C5=CC6=C7CCCC7=C7C(=CS[C@]7(C)[C@@]6(C)S5)C(=O)N[C@@H]([C@H](O)C(C)C)C(=O)N[C@@H](CCCN)C(=O)N[C@@H](C(C)C)C(=O)N[C@H](Cc5ccccc5)C(=O)N4C)nn3)nn2)N(C)C(=O)[C@@H](Cc2ccccc2)NC1=O	6 (≈ 16.6 µg/mL)	96 (≈ 266 µg/mL)	48	10	0.1	1.7	0.2					
CC[C@H](C)[C@@H]1NC(=O)C2=CC3=C4CCCC4=C4C=C(S[C@]4(C)[C@@]3(C)S2)C(=O)[C@H]2CCCN2C(=O)[C@H](CC(C)C)NC(=O)[C@H](CCCN)NC(=O)[C@H]([C@@H](C)CC)NC(=O)[C@@H]2CCCN2C(=O)[C@H]2CCCN2C(=O)[C@H](CC(C)C)NC(=O)[C@H](CCCN)NC1=O	6 (≈ 7.55 µg/mL)	203 (≈ 256 µg/mL)	64	120	0.6	20	1.9					
CCCCN1C(=O)[C@@H](Cc2ccccc2)NC(=O)[C@H](CC(C)C)NC(=O)[C@H](CCCN)NC(=O)[C@H]([C@@H](C)CC)NC(=O)C2=CC3=C4CCCC4=C4C=C(S[C@]4(C)[C@@]3(C)S2)C(=O)[C@H]2CCCN2C(=O)[C@H](CC(C)C)NC(=O)[C@H](CCCN)NC(=O)[C@H]([C@@H](C)CC)NC(=O)[C@@H]1CC(C)C	1 (≈ 1.38 µg/mL)	186 (≈ 257 µg/mL)	13	13	0.1	13	1					
Cc1sc2cc1C1=C(CCC1)c1cc(sc1C)C(=O)[C@H]1CCCN1C(=O)[C@H](C(C)C)NC(=O)[C@H](CCCN)NC(=O)[C@H]([C@H](O)C(C)C)NC(=O)[C@@H]1CCCN1C(=O)[C@@H](Cc1ccccc1)NC(=O)[C@H](C(C)C)NC(=O)[C@H](CCCN)NC(=O)[C@H]([C@H](O)C(C)C)NC2=O	3 (≈ 3.94 µg/mL)	98 (≈ 129 µg/mL)	61	160	1.6	53.3	2.6					
CC(C)C[C@@H]1NC(=O)[C@H](CCCNC(=N)N)NC(=O)[C@H](C(C)C)NC(=O)C2=CC3=C4CCCC4=C4C=C(S[C@]4(C)[C@@]3(C)S2)C(=O)[C@H]2CCCN2C(=O)[C@H](CC(C)C)NC(=O)[C@H](CCCNC(=N)N)NC(=O)[C@H](C(C)C)NC(=O)[C@@H]2CCCN2C(=O)[C@@H](Cc2ccccc2)NC1=O	6 (≈ 8.19 µg/mL)	94 (≈ 128 µg/mL)	35	10	0.1	1.7	0.3					
Cc1sc2cc1C1=C(CCC1)c1cc(sc1C)C(=O)[C@H]1CCCN1C(=O)[C@H](C(C)C)NC(=O)[C@H](CCCN)N(C)C(=O)[C@H](C(C)C)NC(=O)[C@@H]1CCCN1C(=O)[C@@H](Cc1ccccc1)N(C)C(=O)[C@H](C(C)C)NC(=O)[C@H](CCCN)NC(=O)[C@H](C(C)C)NC2=O	2 (≈ 2.56 µg/mL)	100 (≈ 128 µg/mL)	25	59	0.6	29.5	2.4					
C[C@@H](O)[C@@H]1NC(=O)[C@H](C23CC4CC(CC(C4)C2)C3)NC(=O)[C@H](CCCN)NC(=O)[C@@H]2CCCN2C(=O)[C@@H](Cc2ccccc2)NC(=O)[C@H](CCCN)NC(=O)[C@H](C23CC4CC(CC(C4)C2)C3)NC(=O)[C@H](CCCN)NC(=O)C2=CC3=C4CCCC4=C4C=C(S[C@]4(C)[C@@]3(C)S2)C(=O)[C@H]2CCCN2C1=O	2 (≈ 2.91 µg/mL)	13 (≈ 18.9 µg/mL)	11	13	0.1	6.5	1.2					
CC(C)[C@@H]1NC(=O)C2=CC3=C4CCCC4=C4C=C(S[C@]4(C)[C@@]3(C)S2)C(=O)[C@H]2CCCN2C(=O)[C@H]([C@H](O)C(C)C)NC(=O)[C@H](CCCN)NC(=O)[C@H](C(C)C)NC(=O)[C@@H]2CCCN2C(=O)[C@@H](Cc2ccccc2)NC(=O)[C@H](C(C)C)NC(=O)[C@H](CCCN)NC1=O	25 (≈ 32.1 µg/mL)	200 (≈ 257 µg/mL)	300	200	1	8	0.7					
C[C@]12SC3=CC1=C1CCCC1=C1C=C(S[C@@]12C)C(=O)[C@H]1CCCN1C(=O)[C@H](CCCCN)NC(=O)[C@H](C12CC4CC(CC(C4)C1)C2)NC(=O)[C@H](CCCN)NC(=O)[C@@H]1CCCN1C(=O)[C@@H](Cc1ccccc1)NC(=O)[C@H](CCCN)NC(=O)[C@H](C12CC4CC(CC(C4)C1)C2)NC(=O)[C@H](CCCN)NC3=O	3 (≈ 4.44 µg/mL)	8 (≈ 11.8 µg/mL)	11	1	0.1	0.3	0.1					
CC(C)C[C@@H]1NC(=O)[C@H](CCCN)NC(=O)[C@H](C(C)C)NC(=O)C2=CC3=C4CCCC4=C4C=C(S[C@]4(C)[C@@]3(C)S2)C(=O)[C@H]2CCCN2C(=O)[C@H](C)NC(=O)[C@H](CCCN)NC(=O)[C@H](C(C)C)NC(=O)[C@@H]2CCCN2C(=O)[C@@H](Cc2ccccc2)NC1=O	13 (≈ 16.1 µg/mL)	207 (≈ 256 µg/mL)	39	45	0.2	3.5	1.2					
